This note sets out measurements from ChEMBL document CHEMBL4219101, “Discovery of 18β-glycyrrhetinic acid conjugated aminobenzothiazole derivatives as Hsp90-Cdc37 interaction disruptors that inhibit cell migration and reverse drug resistance” (Bioorg Med Chem, 2018).

The source made the active and inactive calls. The calls are words filed in the database; no cut-off is given here.

Test [1] relates to A549. The experiment in a line: Inhibition of Hsp90/Cdc37 interaction in human A549 cells assessed as downregulation of Cdc37 in immunoprecipitated HSP90 complex at 10 uM after 24 hrs by Western blot analysis. In kind it is cell-based. Summed up: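 A549 cells exposed to 5 and 10 µM for 24 h, geldanamycin 10 µM as comparator. Lysis in 20 mM Tris-HCl pH 7.4, 25 mM NaCl, 2 mM DTT, 20 mM Na2MoO4, 0.1% NP-40 and protease inhibitors. 500 µg protein immunoprecipitated overnight at 4 °C with anti-Hsp90 antibody, captured on protein G agarose, washed five times and boiled. Cdc37 and Hsp90 detected by Western blot, with input also blotted.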
A general note: In western blotting, separated proteins are transferred to a membrane and probed.

Test [2] concerns HCT-116. Nature of the test: Antiproliferative activity against human HCT116 cells after 48 hrs by MTT assay. In kind it is functional, cell-based. Conditions: HCT-116, 48 h. Summed up: (§1)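 Cells in log phase seeded at about 1.0 × 10^5 cells/mL in 96-well plates, left 12 h at 37 °C, 5% CO2. Compounds dissolved in DMSO, added at 2.5, 5, 10, 20 and 50 µM, 48 h exposure. Absorbance read at 570/630 nm dual wavelength. Survival expressed relative to negative control. IC50 by Bliss method (n = 5), tests done in triplicate.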

In test [3] the test system is MCF7. Nature of the test: Antiproliferative activity against human MCF7 cells after 48 hrs by MTT assay. It counts as functional, cell-based. The conditions noted are these: MCF7, 48 h. In a few lines: as §1
On the technique in general: Formazan colour is commonly taken as a measure of viable cells.

For test [4], the system named is A549. The experiment in a line: Antiproliferative activity against human A549 cells after 48 hrs by MTT assay. Conditions: A549, 48 h. It counts as functional, cell-based. Summed up: as §1
The test system of test [5] is HepG2. The experiment in a line: Antiproliferative activity against human HepG2 cells after 48 hrs by MTT assay. It counts as functional, cell-based. The conditions noted are these: HepG2, 48 h. Summed up:
as §1

A short description of test [6]: Inhibition of His-tagged full-length Hsp90 (unknown origin)/GST-tagged Cdc37M (unknown origin) interaction after 1 hr by HTRF assay. Details: species or system Homo sapiens. Summed up: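 TR-FRET in PBS containing 400 mM KF, pH 7.3. His-tagged full-length Hsp90 and GST-Cdc37M, each 250 nM final, incubated with compound for 1 h at 37 °C. Anti-GST-Cryptate and anti-6His-XL665 then added for a further 0.5 h at 37 °C. Excitation 320 nm, emission 665/620 nm, reported as ratio ×10,000. Negative and blank controls run in each assay.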
(In general: Time-resolved FRET reads energy transfer from a long-lived donor to a nearby acceptor.)

The nature of test [7]: Inhibition of HSP90/Cdc37 interaction in human doxorubicin-resistant NCI-H460 cells assessed as reduction in cell proliferation after 48 hrs by MTT assay. The conditions noted are these: NCI-H460, 48 h. Summed up:
as §1

The species entered for test [8] is Homo sapiens. Nature of the test: Inhibition of HSP90/Cdc37 interaction assessed as reversal of drug resistance by measuring ratio of IC50 for human doxorubicin-resistant NCI-H460 cells to IC50 for human NCI-H460 cells. Summed up: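 Resistance factor is the ratio of IC50 in NCI-H460/DOX cells to IC50 in parental NCI-H460 cells. […] Values are mean ± SD of five separate experiments. Doxorubicin serves as the positive control.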

A short description of test [9]: Antiproliferative activity against human NCI-460 cells after 48 hrs by MTT assay. It counts as functional, cell-based. Conditions: NCI-460, 48 h. Summed up: as §1

Take `COC1=C2C[C@@H](C)C[C@H](OC)[C@H](O)[C@@H](C)/C=C(\C)[C@H](OC(N)=O)[C@@H](OC)/C=C\C=C(/C)C(=O)NC(=CC1=O)C2=O`: the inhibition result in test [1] was “inactive”.

By IC50 is commonly meant the concentration that inhibits the measured activity by half. As to `CCOC(=O)[C@@]1(C)CC[C@]2(C)CC[C@]3(C)C(=CC(=O)[C@@H]4[C@@]5(C)CC[C@H](OC(=O)CCC(=O)Nc6nc7ccc(Cl)cc7s6)C(C)(C)[C@@H]5CC[C@]43C)[C@@H]2C1`, the IC50 was 11 µM in [2]; 8.66 µM in test [3]; 6.09 µM in test [4]; 12.4 µM in [5]; 0.83 µM in test [6]; 12 µM in test [7]. This compound also yielded a 50% inhibitory concentration (IC50) in test [9] of 10.6 µM. The Ratio IC50 in [8] amounted to 1.13.

Turning to `CCOC(=O)[C@@]1(C)CC[C@]2(C)CC[C@]3(C)C(=CC(=O)[C@@H]4[C@@]5(C)CC[C@H](OC(=O)CCC(=O)Nc6nc7c(Cl)cccc7s6)C(C)(C)[C@@H]5CC[C@]43C)[C@@H]2C1`, the IC50 in [2] turned out to be 15.4 µM; in test [3], 15 µM; in test [4], 13.6 µM; in [5], 17 µM; in test [6] it was 1.67 µM; in test [7], 18.1 µM. In test [9], this compound returned an IC50 of 14 µM. In [8], the Ratio IC50 came to 1.29.

For `CCOC(=O)[C@@]1(C)CC[C@]2(C)CC[C@]3(C)C(=CC(=O)[C@@H]4[C@@]5(C)CC[C@H](OC(=O)CCC(=O)Nc6nc7c(F)cccc7s6)C(C)(C)[C@@H]5CC[C@]43C)[C@@H]2C1`, the half-maximal inhibitory concentration (IC50) worked out at 10.1 µM in test [2]; 10.9 µM in [3]; 9.07 µM in test [4]; 12.5 µM in [5]; 1.05 µM in [6]; 15.4 µM in [7]. This compound yielded an IC50 in [9] of 12.5 µM. For the same compound, in test [8], the Ratio IC50 was found to be 1.23.
